Results reported in ChEMBL document CHEMBL5712908, “A genome-wide RNAi screen reveals essential therapeutic targets of breast cancer stem cells” (2019).
Activity calls are given as the source filed them. The calls are words filed in the database; no cut-off is given here.

Assays:
SUM-159-PT [1] = assay: Anticancer activity against human SUM159 cells assessed as decrease in secondary tumor sphere formation incubated for 72 hrs by Extreme limiting dilution analysis; format: functional, cell-based
Method in brief: (§1)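 Cells drug-treated in adherent culture for 72 h, then plated as single cells in ultra-low attachment 96-well plates in serum-free mammary epithelium basal medium. Plating at 25/10/5/3/2/1 cells per well, 18–36 wells per condition. Wells with ≥1 sphere after 10 days scored positive. Secondary spheres were made by dissociating primary spheres. Frequency by ELDA; n = 4; pairwise chi-square test.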

SUM-159-PT [2] = assay: Anticancer activity against human SUM159 cells assessed as decrease in primary tumor sphere formation incubated for 72 hrs by Extreme limiting dilution analysis; format: functional, cell-based; method in brief: as §1
[3] = target: T1, Splicing factor 3B subunit 2 (Homo sapiens) (UniProt Q13435); assay: Inhibition of SF3B2 in human SUM159 cells assessed as K-score by measuring ALDHbr cells by LSR2 cytometer; format: cell-based
T1 sequence (whole entry): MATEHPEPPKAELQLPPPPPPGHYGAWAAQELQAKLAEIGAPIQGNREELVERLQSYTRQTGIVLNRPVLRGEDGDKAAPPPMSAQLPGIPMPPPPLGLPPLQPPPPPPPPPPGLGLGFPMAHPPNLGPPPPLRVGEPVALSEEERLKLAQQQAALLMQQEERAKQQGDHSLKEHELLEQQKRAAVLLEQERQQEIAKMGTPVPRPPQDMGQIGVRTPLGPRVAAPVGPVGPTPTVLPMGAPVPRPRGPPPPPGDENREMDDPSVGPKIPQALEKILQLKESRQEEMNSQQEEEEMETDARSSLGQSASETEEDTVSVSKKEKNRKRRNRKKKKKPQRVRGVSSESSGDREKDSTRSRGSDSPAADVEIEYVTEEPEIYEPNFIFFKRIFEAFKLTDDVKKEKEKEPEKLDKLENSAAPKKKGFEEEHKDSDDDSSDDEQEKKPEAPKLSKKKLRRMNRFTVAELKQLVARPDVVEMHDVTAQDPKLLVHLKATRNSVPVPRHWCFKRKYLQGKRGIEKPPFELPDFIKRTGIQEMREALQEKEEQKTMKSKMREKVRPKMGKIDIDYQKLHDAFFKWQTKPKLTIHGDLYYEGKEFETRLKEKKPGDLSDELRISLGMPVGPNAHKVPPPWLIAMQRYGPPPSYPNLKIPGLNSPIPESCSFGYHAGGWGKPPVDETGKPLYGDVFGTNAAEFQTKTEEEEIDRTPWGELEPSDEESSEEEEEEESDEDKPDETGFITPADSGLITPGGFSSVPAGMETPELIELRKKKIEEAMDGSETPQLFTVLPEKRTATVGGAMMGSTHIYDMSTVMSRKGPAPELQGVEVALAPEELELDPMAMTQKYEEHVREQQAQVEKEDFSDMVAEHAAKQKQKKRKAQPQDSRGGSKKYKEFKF
Method in brief: (§2)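 Cell lines exposed for 72 h in adherent culture to a range of concentrations centred on the MTS-derived IC50. ALDHbr proportion measured by ALDEFLUOR flow cytometry (LSR2). K-score is the linear regression coefficient, on log10-transformed doses, between the untreated condition and the dose predicted to give a 50% decrease or increase in ALDHbr proportion versus control.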

[4] = target: T1, Splicing factor 3B subunit 2 (Homo sapiens); assay: Inhibition of SF3B2 in human SUM149 cells assessed as K-score by measuring ALDHbr cells by LSR2 cytometer; format: cell-based; method in brief: as §2
[5] = target: T1, Splicing factor 3B subunit 2 (Homo sapiens); assay: Inhibition of SF3B2 in human S68 cells assessed as K-score by measuring ALDHbr cells by LSR2 cytometer; format: cell-based; method in brief: as §2
[6] = target: T1, Splicing factor 3B subunit 2 (Homo sapiens); assay: Inhibition of SF3B2 in human BrCa-MZ-01 cells assessed as K-score by measuring ALDHbr cells by LSR2 cytometer; format: cell-based; method in brief: as §2
[7] = target: T1, Splicing factor 3B subunit 2 (Homo sapiens); assay: Inhibition of SF3B2 in human MDA-MB-436 cells assessed as K-score by measuring ALDHbr cells by LSR2 cytometer; format: cell-based; method in brief: as §2
SUM149PT [8] = assay: Anticancer activity against human SUM149 cells assessed as decrease primary tumor sphere formation at 2 nM incubated for 72 hrs by Extreme limiting dilution analysis; format: functional, cell-based
Method in brief: (§3)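 Cells given drug (2 nM when combined with other agents) for 72 h in adherent culture, then plated as single cells in ultra-low attachment 96-well plates in serum-free mammary epithelium basal medium at 25/10/5/3/2/1 cells per well (18–36 wells per condition). Wells holding ≥1 sphere at 10 days scored positive. Sphere-forming frequency by extreme limiting dilution analysis, pairwise chi-square, n = 4.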

SUM149PT [9] = assay: Anticancer activity against human SUM149 cells assessed as decrease in ALDHbr cells at 2 nM by LSR2 cytometer analysis; format: functional, cell-based
Method in brief: (§4)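 Cells continuously exposed to drug for 72 h in adherent culture; single-cell suspensions stained with ALDEFLUOR kit and ALDH-high population measured by flow cytometry (LSR2) against a DEAB control. Residual ALDHbr proportion reported (n = 8), mean ± SD, Student's t-test.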

SUM-159-PT [10] = assay: Anticancer activity against human SUM159 cells assessed as decrease in ALDHbr cells at 2 nM by LSR2 cytometer analysis; format: functional, cell-based; method in brief: as §4
SUM-159-PT [11] = assay: Anticancer activity against human SUM159 cells assessed as decrease primary tumor sphere formation at 2 nM incubated for 72 hrs by Extreme limiting dilution analysis; format: functional, cell-based; method in brief: as §3
[12] = target: Histone acetyltransferase p300 (Homo sapiens) (UniProt Q09472); assay: Inhibition of EP300 in human SUM149 cells assessed as K-score by measuring ALDHbr cells by LSR2 cytometer; format: cell-based
Method in brief: (§5)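 Breast cancer lines exposed continuously for 72 h in adherent culture to a range of doses centred on the MTS-derived IC50 (72 h MTS, absorbance 540 nm). ALDHbr fraction measured by ALDEFLUOR flow cytometry (LSR2) with DEAB control. K-score = linear regression coefficient between untreated condition and the log10 dose at which ALDHbr proportion changes by 50% versus control.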

[13] = target: Histone acetyltransferase p300 (Homo sapiens) (UniProt Q09472); assay: Inhibition of EP300 in human S68 cells assessed as K-score by measuring ALDHbr cells by LSR2 cytometer; format: cell-based; method in brief: as §5
[14] = target: Histone acetyltransferase p300 (Homo sapiens) (UniProt Q09472); assay: Inhibition of EP300 in human BrCa-MZ-01 cells assessed as K-score by measuring ALDHbr cells by LSR2 cytometer; format: cell-based; method in brief: as §5
[15] = target: Histone acetyltransferase p300 (Homo sapiens) (UniProt Q09472); assay: Inhibition of EP300 in human MDA-MB-436 cells assessed as K-score by measuring ALDHbr cells by LSR2 cytometer; format: cell-based; method in brief: as §5
[16] = target: Histone acetyltransferase p300 (Homo sapiens) (UniProt Q09472); assay: Inhibition of EP300 in human SUM159 cells assessed as K-score by measuring ALDHbr cells by LSR2 cytometer; format: cell-based; method in brief: as §5
[17] = target: Runt-related transcription factor 1 (Homo sapiens) (UniProt Q01196); assay: Inhibition of RUNX1 in human BrCa-MZ-01 cells assessed as K-score by measuring ALDHbr cells by LSR2 cytometer; format: cell-based; method in brief: as §2
[18] = target: Runt-related transcription factor 1 (Homo sapiens) (UniProt Q01196); assay: Inhibition of RUNX1 in human SUM159 cells assessed as K-score by measuring ALDHbr cells by LSR2 cytometer; format: cell-based; method in brief: as §2
[19] = target: Runt-related transcription factor 1 (Homo sapiens) (UniProt Q01196); assay: Inhibition of RUNX1 in human S68 cells assessed as K-score by measuring ALDHbr cells by LSR2 cytometer; format: cell-based; method in brief: as §2
[20] = target: Runt-related transcription factor 1 (Homo sapiens) (UniProt Q01196); assay: Inhibition of RUNX1 in human SUM149 cells assessed as K-score by measuring ALDHbr cells by LSR2 cytometer; format: cell-based; method in brief: as §2
[21] = target: Runt-related transcription factor 1 (Homo sapiens) (UniProt Q01196); assay: Inhibition of RUNX1 in human MDA-MB-436 cells assessed as K-score by measuring ALDHbr cells by LSR2 cytometer; format: cell-based; method in brief: as §2

Sequence of Runt-related transcription factor 1 (Homo sapiens) (Q01196 whole entry): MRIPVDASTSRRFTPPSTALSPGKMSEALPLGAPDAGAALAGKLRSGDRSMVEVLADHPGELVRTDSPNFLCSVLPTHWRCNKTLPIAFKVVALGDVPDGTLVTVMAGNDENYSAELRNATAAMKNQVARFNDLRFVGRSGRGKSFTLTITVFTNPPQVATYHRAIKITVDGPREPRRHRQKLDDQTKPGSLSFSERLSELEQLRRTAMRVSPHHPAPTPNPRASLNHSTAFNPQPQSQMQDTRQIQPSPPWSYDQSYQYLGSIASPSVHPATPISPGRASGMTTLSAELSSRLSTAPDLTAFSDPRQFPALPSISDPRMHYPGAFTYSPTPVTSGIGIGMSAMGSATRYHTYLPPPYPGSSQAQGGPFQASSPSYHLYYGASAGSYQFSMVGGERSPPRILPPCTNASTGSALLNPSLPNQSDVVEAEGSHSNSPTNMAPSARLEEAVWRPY
Sequence of Histone acetyltransferase p300 (Homo sapiens) (Q09472 whole entry): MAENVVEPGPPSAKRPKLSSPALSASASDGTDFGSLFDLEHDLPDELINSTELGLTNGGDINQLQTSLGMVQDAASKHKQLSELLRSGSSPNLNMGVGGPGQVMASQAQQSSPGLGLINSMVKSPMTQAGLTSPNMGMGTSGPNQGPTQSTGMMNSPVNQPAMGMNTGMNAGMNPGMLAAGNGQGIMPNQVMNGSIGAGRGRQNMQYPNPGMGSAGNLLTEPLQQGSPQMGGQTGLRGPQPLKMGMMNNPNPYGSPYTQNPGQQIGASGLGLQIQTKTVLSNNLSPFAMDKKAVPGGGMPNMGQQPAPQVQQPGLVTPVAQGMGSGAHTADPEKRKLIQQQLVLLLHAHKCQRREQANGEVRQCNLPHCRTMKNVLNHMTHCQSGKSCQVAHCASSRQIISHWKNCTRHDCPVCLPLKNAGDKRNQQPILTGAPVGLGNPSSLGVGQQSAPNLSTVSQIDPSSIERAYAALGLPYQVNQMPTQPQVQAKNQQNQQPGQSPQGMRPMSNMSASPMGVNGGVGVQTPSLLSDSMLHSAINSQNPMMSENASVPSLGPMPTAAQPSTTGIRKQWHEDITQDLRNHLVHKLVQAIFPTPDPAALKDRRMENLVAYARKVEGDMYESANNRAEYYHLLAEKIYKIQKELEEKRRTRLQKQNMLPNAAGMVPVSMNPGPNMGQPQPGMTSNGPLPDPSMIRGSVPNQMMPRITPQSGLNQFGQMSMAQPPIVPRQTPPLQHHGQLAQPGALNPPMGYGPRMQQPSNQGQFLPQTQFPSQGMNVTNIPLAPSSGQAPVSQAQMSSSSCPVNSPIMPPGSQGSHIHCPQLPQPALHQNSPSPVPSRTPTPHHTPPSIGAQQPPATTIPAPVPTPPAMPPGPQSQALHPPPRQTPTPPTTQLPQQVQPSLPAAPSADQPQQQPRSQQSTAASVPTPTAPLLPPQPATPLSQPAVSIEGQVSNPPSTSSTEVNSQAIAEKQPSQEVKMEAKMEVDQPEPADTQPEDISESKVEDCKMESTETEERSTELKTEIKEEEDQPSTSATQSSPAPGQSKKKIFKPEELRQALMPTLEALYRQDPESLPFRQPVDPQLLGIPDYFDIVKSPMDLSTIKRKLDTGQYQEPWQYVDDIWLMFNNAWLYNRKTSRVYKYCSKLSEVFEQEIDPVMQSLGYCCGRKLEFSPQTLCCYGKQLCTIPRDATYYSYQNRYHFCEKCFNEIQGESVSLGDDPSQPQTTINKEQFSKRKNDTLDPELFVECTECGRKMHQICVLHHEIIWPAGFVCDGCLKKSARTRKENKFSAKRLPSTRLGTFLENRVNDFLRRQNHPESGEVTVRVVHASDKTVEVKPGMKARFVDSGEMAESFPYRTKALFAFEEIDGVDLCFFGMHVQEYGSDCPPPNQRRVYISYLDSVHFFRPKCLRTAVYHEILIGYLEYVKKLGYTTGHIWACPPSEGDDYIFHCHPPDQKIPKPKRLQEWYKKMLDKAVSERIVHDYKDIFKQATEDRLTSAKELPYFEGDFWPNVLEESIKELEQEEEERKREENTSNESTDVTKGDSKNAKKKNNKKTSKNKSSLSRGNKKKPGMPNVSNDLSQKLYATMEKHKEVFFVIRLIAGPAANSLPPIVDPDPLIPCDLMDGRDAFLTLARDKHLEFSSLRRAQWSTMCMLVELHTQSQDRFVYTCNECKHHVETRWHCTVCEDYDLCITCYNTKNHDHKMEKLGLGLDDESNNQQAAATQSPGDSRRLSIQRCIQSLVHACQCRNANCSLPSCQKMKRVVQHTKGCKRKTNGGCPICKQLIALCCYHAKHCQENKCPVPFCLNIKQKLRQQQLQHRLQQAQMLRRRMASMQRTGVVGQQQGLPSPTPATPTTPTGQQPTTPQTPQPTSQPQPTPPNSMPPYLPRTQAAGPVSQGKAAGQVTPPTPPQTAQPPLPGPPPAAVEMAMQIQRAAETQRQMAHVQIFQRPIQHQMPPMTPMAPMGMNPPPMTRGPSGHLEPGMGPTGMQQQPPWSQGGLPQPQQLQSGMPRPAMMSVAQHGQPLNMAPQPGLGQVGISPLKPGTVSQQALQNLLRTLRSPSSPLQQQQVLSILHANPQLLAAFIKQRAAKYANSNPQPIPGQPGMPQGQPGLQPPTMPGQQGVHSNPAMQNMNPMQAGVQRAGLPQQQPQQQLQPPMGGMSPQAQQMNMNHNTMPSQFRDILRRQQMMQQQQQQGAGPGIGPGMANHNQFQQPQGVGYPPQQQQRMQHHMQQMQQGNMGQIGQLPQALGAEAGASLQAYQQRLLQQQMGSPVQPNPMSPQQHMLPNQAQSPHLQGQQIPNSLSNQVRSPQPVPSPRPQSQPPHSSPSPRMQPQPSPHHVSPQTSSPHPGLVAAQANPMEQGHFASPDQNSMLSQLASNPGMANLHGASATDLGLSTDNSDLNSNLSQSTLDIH

Question: `CCCc1cc(C)[nH]c(=O)c1CNC(=O)c1cc(-c2ccnc(N3CCN(C)CC3)c2)cc2c1cnn2C(C)C` was tested. Which Activity (SUM-159-PT [1]) did it give?
Answer: inactive

Question: What about the Activity (SUM-159-PT [2]) of the same compound?
Answer: inactive

Question: How did the Activity [3] turn out when `CO[C@]1(C)C[C@@]2(CO2)[C@H](O)[C@@H](/C=C/C(C)=C/C[C@@H]2O[C@H](C)[C@H](NC(=O)/C=C\[C@H](C)OC(C)=O)C[C@@H]2C)O1` was run?
Answer: 0.25

Question: And the Activity [4]?
Answer: -0.19

Question: And the Activity [5]?
Answer: -0.16

Question: And the Activity [6]?
Answer: 0.05

Question: What about the Activity [7] of the same compound?
Answer: -0.15

Question: Which Activity (SUM149PT [8]) does the source give for `CC(=O)O[C@@]12CO[C@@H]1C[C@H](O)[C@@]1(C)C(=O)[C@H](O)C3=C(C)[C@@H](OC(=O)[C@H](O)[C@@H](NC(=O)OC(C)(C)C)c4ccccc4)C[C@@](O)([C@@H](OC(=O)c4ccccc4)[C@H]21)C3(C)C` here?
Answer: inactive

Question: And the Activity (SUM149PT [9])?
Answer: inactive

Question: What about the Activity (SUM-159-PT [10]) of the same compound?
Answer: inactive

Question: And the Activity (SUM-159-PT [11])?
Answer: inactive

Question: Which results are given for `COc1ccc(CCc2nc3cc(-c4c(C)noc4C)ccc3n2C[C@H](C)N2CCOCC2)cc1Cl`?
Answer: Activity [12]: 0.1; Activity [13]: 0.08; Activity [14]: -0.01; Activity [15]: -0.04; Activity [16]: -0.02

Question: What does the source list for `CC#C[C@]1(O)CC[C@H]2[C@@H]3CCC4=CC(=O)CCC4=C3[C@@H](c3ccc(N(C)C)cc3)C[C@@]21C`?
Answer: Activity (SUM-159-PT [1]): Active; Activity (SUM-159-PT [2]): Active

Question: Which results are given for `O=C1CN=C(c2ccc[nH]2)c2cc(Cl)ccc2N1`?
Answer: Activity [17]: -0.04; Activity [18]: 0.09; Activity [19]: -0.07; Activity [20]: -0.04; Activity [21]: 0
